{"data": "Experimental data from different studies", "target": "B2 bradykinin receptor (BDKRB2, Homo sapiens, UniProt P30411)", "Residues used in one study (P30411 1-391)": "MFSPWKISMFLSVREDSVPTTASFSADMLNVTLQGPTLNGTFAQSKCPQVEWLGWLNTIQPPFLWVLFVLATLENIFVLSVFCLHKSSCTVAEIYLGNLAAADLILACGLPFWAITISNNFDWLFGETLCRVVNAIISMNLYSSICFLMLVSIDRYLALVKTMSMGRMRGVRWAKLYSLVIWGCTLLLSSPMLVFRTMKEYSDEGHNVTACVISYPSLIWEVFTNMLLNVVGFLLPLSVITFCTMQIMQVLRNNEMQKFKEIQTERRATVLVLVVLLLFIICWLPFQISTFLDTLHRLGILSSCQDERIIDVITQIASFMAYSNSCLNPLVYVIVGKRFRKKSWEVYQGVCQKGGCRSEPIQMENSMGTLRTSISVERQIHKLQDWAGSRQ", "note": "Lines come from different studies, so protocols differ."}
{"SMILES": "O=C(Nc1cccnn1)N1CCN([C@@H]2CCOc3cc(C(F)(F)F)ccc32)CC1", "test": "cell-free assay", "setting": "20 µM", "inhibition [%]": 10}
{"SMILES": "CC(C)N1CCC[C@H]1CNC(=O)c1cn(C2CCCC2)c(=O)c2c1c1ccccc1n2C", "test": "ligand displacement, radioligand", "setting": "10 µM", "inhibition [%]": 11}
{"SMILES": "COCc1c(-c2cc3cc(C)cc(OC)c3s2)c2c(N)ncnn2c1CN1CCNC(=O)C1", "test": "ligand displacement, radioligand", "setting": "10 µM", "inhibition [%]": 3}
{"SMILES": "c1ccc(C(NCCNC(c2ccccc2)c2ccccc2)c2ccccc2)cc1", "test": "cell-free assay", "setting": "10 µM", "inhibition [%]": 17}
{"SMILES": "CN(CCN1CCC(OC(=O)Nc2ccccc2-c2ccccc2)CC1)C(=O)c1ccc(CN2CCC(C(N)=O)CC2)cc1", "test": "ligand displacement, radioligand", "setting": "1 µM", "inhibition [%]": -6}
{"SMILES": "CCN(CC)CCCC[C@H](NC(=O)[C@H](CC(C)C)NC(=O)[C@H](C)NC(=O)[C@H](Cc1ccccc1)NC(=O)c1ccc(C(C)(C)C)cc1)C(=O)N[C@@H](CO)C(=O)OC", "test": "ligand displacement, radioligand", "setting": "10 µM", "inhibition [%]": -7}
{"SMILES": "COc1ccc(S(=O)(=O)N2CCCCC2)cc1C", "test": "ligand displacement, radioligand", "setting": "10 µM", "inhibition [%]": "< 30"}
{"SMILES": "C[C@H](C(=O)N[C@H]1COc2ccccc2[C@@H]1S(C)(=O)=O)c1ccc(F)cc1", "test": "cell-free assay", "setting": "10 µM", "inhibition [%]": 8}
